# Results taken from ChEMBL document CHEMBL1155539, “Discovery of 4-[1-[([1-[4-(trifluoromethyl)benzyl]-1H-indol-7-yl]carbonyl)amino]cyclopropyl]benzoic acid (MF-766), a highly potent and selective EP4 antagonist for treating inflammatory pain” (Bioorg Med Chem Lett, 2010).
# pIC50, pKi: −log10 of the molar value.
# Legend:
# [1] = biological target: Prostaglandin E2 receptor EP2 subtype (Homo sapiens, UniProt P43116); assay: Displacement of [3H]PGE2 from human prostanoid EP2 receptor expressed in HEK293-EBNA cells after 60 mins by scintillation counting; type: cell-based
# Chain of Prostaglandin E2 receptor EP2 subtype (P43116 whole entry): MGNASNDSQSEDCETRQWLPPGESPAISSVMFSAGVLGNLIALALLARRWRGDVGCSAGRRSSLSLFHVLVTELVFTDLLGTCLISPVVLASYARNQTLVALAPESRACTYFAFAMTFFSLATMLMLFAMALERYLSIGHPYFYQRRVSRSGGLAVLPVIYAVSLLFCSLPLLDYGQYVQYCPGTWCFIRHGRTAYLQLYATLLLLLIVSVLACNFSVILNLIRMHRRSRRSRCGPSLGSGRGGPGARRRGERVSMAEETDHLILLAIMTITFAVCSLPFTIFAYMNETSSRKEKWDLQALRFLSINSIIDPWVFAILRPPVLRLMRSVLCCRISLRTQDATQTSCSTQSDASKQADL
# Prostacyclin receptor = Prostacyclin receptor (Homo sapiens, UniProt P43119); assay: Displacement of [3H]iloprost from human prostanoid IP receptor expressed in HEK293-EBNA cells after 60 mins by scintillation counting; type: cell-based
# Chain of Prostacyclin receptor (P43119 whole entry): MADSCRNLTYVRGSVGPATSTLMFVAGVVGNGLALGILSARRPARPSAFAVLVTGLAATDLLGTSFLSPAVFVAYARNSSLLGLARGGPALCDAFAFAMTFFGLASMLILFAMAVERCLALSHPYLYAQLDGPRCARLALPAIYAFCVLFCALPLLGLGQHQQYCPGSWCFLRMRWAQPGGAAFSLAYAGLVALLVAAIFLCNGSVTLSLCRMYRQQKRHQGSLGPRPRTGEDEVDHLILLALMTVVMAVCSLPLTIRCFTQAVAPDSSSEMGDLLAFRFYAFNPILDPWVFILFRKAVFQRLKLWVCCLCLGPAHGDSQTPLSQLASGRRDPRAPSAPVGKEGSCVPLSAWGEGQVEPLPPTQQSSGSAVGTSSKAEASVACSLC
# [2] = biological target: T1, Prostaglandin D2 receptor (Homo sapiens, UniProt Q13258); assay: Displacement of [3H]PGD2 from human Prostanoid DP1 receptor expressed in HEK293-EBNA cells after 60 mins by scintillation counting; type: cell-based
# T1 sequence (Q13258 whole entry): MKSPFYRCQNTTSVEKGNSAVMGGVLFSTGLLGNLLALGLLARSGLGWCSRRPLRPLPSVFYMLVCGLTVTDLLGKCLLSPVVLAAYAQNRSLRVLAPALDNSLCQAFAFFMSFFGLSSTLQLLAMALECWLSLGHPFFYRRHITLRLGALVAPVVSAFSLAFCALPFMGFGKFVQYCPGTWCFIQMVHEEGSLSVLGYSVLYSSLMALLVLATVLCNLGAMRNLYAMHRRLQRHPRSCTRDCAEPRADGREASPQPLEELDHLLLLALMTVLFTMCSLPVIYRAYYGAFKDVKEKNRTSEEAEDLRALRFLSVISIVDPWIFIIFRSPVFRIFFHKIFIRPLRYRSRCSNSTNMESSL
# [3] = biological target: T2, Prostaglandin E2 receptor EP4 subtype (Homo sapiens, UniProt P35408); assay: Displacement of [3H]PGE2 from human prostanoid EP4 receptor expressed in HEK293-EBNA cells after 60 mins by scintillation counting; type: cell-based
# T2 sequence (P35408 whole entry): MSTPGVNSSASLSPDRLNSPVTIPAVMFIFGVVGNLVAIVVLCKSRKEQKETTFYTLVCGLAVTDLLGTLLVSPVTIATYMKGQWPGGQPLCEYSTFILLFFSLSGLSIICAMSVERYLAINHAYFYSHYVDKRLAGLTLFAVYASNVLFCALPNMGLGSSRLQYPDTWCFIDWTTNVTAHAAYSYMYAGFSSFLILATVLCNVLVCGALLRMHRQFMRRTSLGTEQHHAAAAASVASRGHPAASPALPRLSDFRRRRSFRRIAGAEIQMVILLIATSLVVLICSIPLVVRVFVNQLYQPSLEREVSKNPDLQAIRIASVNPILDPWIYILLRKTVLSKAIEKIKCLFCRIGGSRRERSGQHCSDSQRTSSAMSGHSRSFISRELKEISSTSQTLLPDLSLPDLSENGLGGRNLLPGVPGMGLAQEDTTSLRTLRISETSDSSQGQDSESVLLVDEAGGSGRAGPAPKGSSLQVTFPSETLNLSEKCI
# [4] = biological target: T3, Prostaglandin E2 receptor EP3 subtype (Homo sapiens, UniProt P43115); assay: Displacement of [3H]PGE2 from human prostanoid EP3 receptor expressed in HEK293-EBNA cells after 60 mins by scintillation counting; type: cell-based
# T3 sequence (P43115 whole entry): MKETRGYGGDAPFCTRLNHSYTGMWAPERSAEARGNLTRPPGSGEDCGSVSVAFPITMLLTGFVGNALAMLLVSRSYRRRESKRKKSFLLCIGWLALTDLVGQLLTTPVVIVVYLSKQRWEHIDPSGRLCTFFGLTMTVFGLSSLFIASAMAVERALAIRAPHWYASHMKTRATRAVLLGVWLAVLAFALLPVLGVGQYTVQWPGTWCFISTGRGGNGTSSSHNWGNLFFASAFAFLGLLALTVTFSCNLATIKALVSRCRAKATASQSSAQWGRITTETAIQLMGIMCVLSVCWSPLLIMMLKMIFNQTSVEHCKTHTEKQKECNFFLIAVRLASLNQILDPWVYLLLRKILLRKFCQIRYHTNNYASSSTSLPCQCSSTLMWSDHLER
# [5] = biological target: T4, Prostaglandin D2 receptor 2 (Homo sapiens, UniProt Q9Y5Y4); assay: Displacement of [3H]PGD2 from human Prostanoid DP2 receptor expressed in HEK293-EBNA cells after 60 mins by scintillation counting; type: cell-based
# T4 sequence (Q9Y5Y4 whole entry): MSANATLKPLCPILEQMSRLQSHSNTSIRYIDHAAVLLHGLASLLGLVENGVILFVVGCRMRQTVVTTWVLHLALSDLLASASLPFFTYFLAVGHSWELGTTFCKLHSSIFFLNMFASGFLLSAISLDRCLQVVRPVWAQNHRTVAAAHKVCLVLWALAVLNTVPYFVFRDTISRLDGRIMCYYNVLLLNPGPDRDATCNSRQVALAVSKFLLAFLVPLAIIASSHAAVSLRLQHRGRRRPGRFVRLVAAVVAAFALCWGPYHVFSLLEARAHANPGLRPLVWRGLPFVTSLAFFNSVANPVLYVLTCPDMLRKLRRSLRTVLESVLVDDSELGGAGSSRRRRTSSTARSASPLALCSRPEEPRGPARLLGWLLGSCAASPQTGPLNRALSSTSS
# Thromboxane A2 receptor = biological target: T5, Thromboxane A2 receptor (Homo sapiens, UniProt P21731); assay: Displacement of [3H]SQ-29548 from human prostanoid TP receptor expressed in HEK293-EBNA cells after 60 mins by scintillation counting; type: cell-based
# T5 sequence (P21731 whole entry): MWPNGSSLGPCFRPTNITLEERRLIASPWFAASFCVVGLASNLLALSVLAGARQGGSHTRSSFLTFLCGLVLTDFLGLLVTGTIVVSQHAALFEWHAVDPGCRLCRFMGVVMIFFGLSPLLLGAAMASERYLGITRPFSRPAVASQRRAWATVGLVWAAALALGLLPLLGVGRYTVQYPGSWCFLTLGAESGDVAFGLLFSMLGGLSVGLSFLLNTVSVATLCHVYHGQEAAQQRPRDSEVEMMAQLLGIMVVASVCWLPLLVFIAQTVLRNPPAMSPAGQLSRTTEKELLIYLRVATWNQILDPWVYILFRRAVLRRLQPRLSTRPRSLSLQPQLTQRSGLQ
# [6] = biological target: Prostaglandin F2-alpha receptor (Homo sapiens, UniProt P43088); assay: Displacement of [3H]PGF2alpha from human prostanoid FP receptor expressed in HEK293-EBNA cells after 60 mins by scintillation counting; type: cell-based
# Chain of Prostaglandin F2-alpha receptor (P43088 whole entry): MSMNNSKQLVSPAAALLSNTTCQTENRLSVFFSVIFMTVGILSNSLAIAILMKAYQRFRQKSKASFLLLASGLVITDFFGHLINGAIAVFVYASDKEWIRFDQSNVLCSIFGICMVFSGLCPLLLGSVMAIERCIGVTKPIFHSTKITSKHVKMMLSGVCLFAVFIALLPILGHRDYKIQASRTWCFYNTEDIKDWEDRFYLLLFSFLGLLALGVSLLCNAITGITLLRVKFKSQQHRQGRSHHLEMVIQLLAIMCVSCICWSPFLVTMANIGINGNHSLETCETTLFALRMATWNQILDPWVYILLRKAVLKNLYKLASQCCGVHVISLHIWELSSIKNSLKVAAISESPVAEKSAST
# [7] = biological target: T2, Prostaglandin E2 receptor EP4 subtype; assay: Antagonist activity at human prostanoid EP4 receptor expressed in HEK293 cells assessed as inhibition of PGE2-induced cAMP accumulation by scintillation proximity assay; type: functional, cell-based
# How it was run: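 Read-out was inhibition of PGE2-induced cAMP accumulation at EP4. Values are means from at least two independent experiments.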
# [8] = biological target: T6, Prostaglandin E2 receptor EP1 subtype (Homo sapiens, UniProt P34995); assay: Displacement of [3H]PGE2 from human prostanoid EP1 receptor expressed in HEK293-EBNA cells after 60 mins by scintillation counting; type: cell-based
# T6 sequence (P34995 whole entry): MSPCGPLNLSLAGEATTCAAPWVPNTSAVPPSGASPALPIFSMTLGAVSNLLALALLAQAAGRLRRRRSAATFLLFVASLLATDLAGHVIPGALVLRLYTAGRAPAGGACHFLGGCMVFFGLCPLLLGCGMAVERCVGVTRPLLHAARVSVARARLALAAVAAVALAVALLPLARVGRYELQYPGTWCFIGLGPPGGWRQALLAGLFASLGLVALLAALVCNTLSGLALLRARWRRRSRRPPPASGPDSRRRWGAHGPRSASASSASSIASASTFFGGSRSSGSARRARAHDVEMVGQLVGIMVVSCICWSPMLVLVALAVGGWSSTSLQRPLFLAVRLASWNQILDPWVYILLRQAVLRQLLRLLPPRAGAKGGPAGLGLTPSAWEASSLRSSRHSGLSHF
# Rattus norvegicus = assay: Antiinflammatory activity in rat assessed as inhibition of complete Freund's adjuvant-induced paw swelling administered daily once 9 days after adjuvant challenge measured on day 18; type: functional
# How it was run: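 Rat adjuvant-induced arthritis model with daily dosing in mg/kg/day. Dose groups were 0, 0.001, 0.01, 0.1 and 1 mg/kg, plus a non-AIA control group. Primary and secondary paw swelling were scored as % inhibition relative to vehicle-treated arthritic rats, and ED50 was estimated from the dose–response.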
SMILES,pKi [1],pKi (Prostacyclin receptor),pKi [2],pKi [3],pKi [4],pKi [5],pKi (Thromboxane A2 receptor),pKi [6],pIC50 [7],pKi [8],ED50 (Rattus norvegicus),ED80 (Rattus norvegicus)
C[C@H](NC(=O)c1cccc2ccn(Cc3cc(Cl)cc(OC(F)(F)F)c3)c12)c1ccc(C(=O)O)cc1,≤ 6.59,≤ 6.59,7.31,9.42,≤ 6.59,≤ 6.59,≤ 6.59,≤ 6.59,8.85,≤ 6.59,,
C[C@H](NC(=O)c1cccc2ccn(Cc3ccc(C(F)(F)F)cc3)c12)c1ccc(C(=O)O)cc1,≤ 6.24,≤ 6.24,5.86,9.21,≤ 6.24,≤ 6.24,≤ 6.24,≤ 6.24,8.57,≤ 6.24,,
C[C@H](NC(=O)c1cc(F)cc2ccn(Cc3cccc(Cl)c3)c12)c1ccc(C(=O)O)cc1,≤ 6.30,≤ 6.30,6.39,8.62,≤ 6.30,≤ 6.30,≤ 6.30,≤ 6.30,8.48,≤ 6.30,,
C[C@H](NC(=O)c1cccc2ccn(Cc3cccc(Cl)c3)c12)c1ccc(C(=O)O)cc1,≤ 5.60,≤ 5.60,7.80,8.57,≤ 5.60,≤ 5.60,≤ 5.60,≤ 5.60,8.23,≤ 5.60,,
Cc1cc2cccc(C(=O)N[C@@H](C)c3ccc(C(=O)O)cc3)c2n1Cc1cccc(Cl)c1,,,6.35,7.25,,,,,,,,
O=C(O)c1ccc(C2(NC(=O)c3cc(Cl)cc4ccn(Cc5ccc(C(F)(F)F)cc5)c34)CC2)cc1,≤ 5.89,≤ 5.89,6.25,9.51,≤ 5.89,≤ 5.89,≤ 5.89,≤ 5.89,8.90,≤ 5.89,,
CS(=O)(=O)c1ccc(C2=C(c3ccccc3)C(=O)OC2)cc1 [ROFECOXIB],,,,,,,,,,,0.7 mg/kg/day,
Cc1cn(Cc2cccc(Cl)c2)c2c(C(=O)N[C@@H](C)c3ccc(C(=O)O)cc3)cccc12,,,5.92,7.40,,,,,,,,
C[C@H](NC(=O)c1cccc2c(Cl)cn(Cc3cccc(Cl)c3)c12)c1ccc(C(=O)O)cc1,≤ 6.03,≤ 6.03,7.85,7.70,≤ 6.03,≤ 6.03,≤ 6.03,≤ 6.03,,≤ 6.03,,
C[C@H](NC(=O)c1cc(Cl)cc2ccn(Cc3cccc(Cl)c3)c12)c1ccc(C(=O)O)cc1,≤ 6.96,≤ 6.96,7.20,9.09,≤ 6.96,≤ 6.96,≤ 6.96,≤ 6.96,8.82,≤ 6.96,,
C[C@H](NC(=O)c1cc(Cl)ccc1Oc1ccc(F)cc1)c1ccc(C(=O)O)cc1,,,,,,,,,,,,11.5 mg/kg
C[C@H](NC(=O)c1cccc2ccn(Cc3cccc(C(F)(F)F)c3)c12)c1ccc(C(=O)O)cc1,≤ 6.11,≤ 6.11,6.05,8.32,≤ 6.11,≤ 6.11,≤ 6.11,≤ 6.11,7.93,≤ 6.11,,
C[C@H](NC(=O)c1cc(Cl)cc2ccn(Cc3ccc(C(F)(F)F)cc3)c12)c1ccc(C(=O)O)cc1,≤ 7.00,≤ 7.00,6.68,9.36,≤ 7.00,≤ 7.00,≤ 7.00,≤ 7.00,8.95,≤ 7.00,,
